Experimental data as given in ChEMBL document CHEMBL4002579, “Isolation and Structure Elucidation by LC-DAD-MS and LC-DAD-SPE-NMR of Cyclopeptide Alkaloids from the Roots of Ziziphus oxyphylla and Evaluation of Their Antiplasmodial Activity” (J Nat Prod, 2016).

Experiments:
Plasmodium falciparum [1] = assay: Antiplasmodial activity against chloroquine-resistant Plasmodium falciparum K1 infected in human O+erythrocytes after 72 hrs by lactate dehydrogenase assay; format: functional, cell-based; conditions: K1, 72 h
MRC5 = assay: Cytotoxicity against human MRC5 cells assessed as decrease in cell proliferation/viability after 7 days by MTT assay; format: cell-based; conditions: MRC5, 168 h
Method in brief: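 Human fetal lung fibroblast MRC-5 cells; tested up to a highest concentration of 64.0 μM. Result is the mean and standard deviation of three experiments.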

Plasmodium falciparum [2] = assay: Antiplasmodial activity against multidrug-resistant Plasmodium falciparum K1 assessed as reduction in parasite growth by [3H]-hypoxanthine incorporation assay; format: functional

| SMILES | IC50 (Plasmodium falciparum [1]) | IC50 (MRC5) | IC50 (Plasmodium falciparum [2]) |
| --- | --- | --- | --- |
| CCC(C)[C@@H]1NC(=O)[C@@H]2[C@H](CCN2C(=O)[C@H](C(C)CC)N(C)C)Oc2ccc(cc2)/C=C\NC1=O (stereo partly specified) | > 32 µM | > 64 µM |  |
| O=C1N/C=C\c2ccc(cc2)O[C@@H](c2ccccc2)[C@H](NC(=O)[C@@H]2CCCN2C(=O)/C=C/c2ccccc2)C(=O)N[C@H]1C(O)c1ccccc1 (stereo partly specified) | 7.4 µM | 31.2 µM |  |
| CCC(C)[C@@H]1NC(=O)[C@@H]2[C@H](CCN2C(=O)[C@H](Cc2c[nH]c3ccccc23)N(C)C)Oc2ccc(cc2)/C=C\NC1=O (stereo partly specified) | 13.6 µM | > 64 µM | 7.3 µM |
| CCC(C)[C@@H]1NC(=O)[C@@H]2[C@H](CCN2C(=O)[C@H](Cc2c[nH]c3ccccc23)N(C)C)Oc2ccc(O)c(c2)/C=C\NC1=O (stereo partly specified) | 7.1 µM | > 64 µM |  |
| CCC(C)[C@@H]1NC(=O)[C@@H]2[C@H](CCN2C(=O)[C@H](Cc2c[nH]c3ccccc23)N(C)C)Oc2ccc(OC)c(c2)/C=C\NC1=O (stereo partly specified) | 3.2 µM | 30.6 µM |  |
